According to ChEMBL document CHEMBL1221324, “Synthesis and characterization of mitoQ and idebenone analogues as mediators of oxygen consumption in mitochondria” (2010):
The source made the active and inactive calls. The rule behind the calls is not given here.

Assays:
CCRF-CEM [1] = test: Cytoprotective activity against diethyl maleate-induced cell death in human CEM cells assessed as cell viability at 2.5 uM treated 18 hrs before diethyl maleate challenge measured after 4 hrs by trypan blue assay; format: functional; settings: read-out: Activity
Summary of the method: (§1)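 CEM leukemia cells grown in RPMI 1640 with 10% FBS and 1% penicillin-streptomycin; 5 × 10⁵ cells/well pretreated with compound for 18 h, then exposed to 5 mM diethyl maleate at 37 °C, 5% CO2 for 4 h. Viability by 0.4% trypan blue exclusion, as percent of control cells given neither DEM nor compound; mean ± SD, n=3.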

CCRF-CEM [2] = test: Cytoprotective activity against diethyl maleate-induced cell death in human CEM cells assessed as cell viability at 0.1 uM treated 18 hrs before diethyl maleate challenge measured after 4 hrs by trypan blue assay; format: functional; settings: read-out: Activity; summary of the method: as §1
CCRF-CEM [3] = test: Cytoprotective activity against diethyl maleate-induced cell death in human CEM cells assessed as cell viability at 0.5 uM treated 18 hrs before diethyl maleate challenge measured after 4 hrs by trypan blue assay; format: functional; settings: read-out: Activity; summary of the method: as §1
C2C12 = test: Inhibition of rotenone-induced blockade of mitochondrial complex 1 in mouse C2C12 cells assessed as increase of oxygen consumption at 10 uM after 2 hrs by fluorescence assay in presence of FCCP; format: cell-based
Summary of the method: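 C2C12 cells grown in DMEM with 10% FBS and 2 mM glutamine were trypsinized, resuspended in phenol red-free medium and pretreated with 25 nM rotenone. They were plated at 200,000 cells/well on an oxygen biosensor plate and given 10 μM compound with 5 μM FCCP. Fluorescence (ex 485/em 620 nm) was followed for 2 h. Rate is M/T, slope at 50% maximum over time to 50% maximum, in triplicate.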

| SMILES | viability at 2.5 µM (CCRF-CEM [1]) | viability at 0.1 µM (CCRF-CEM [2]) | viability at 0.5 µM (CCRF-CEM [3]) | Rescue of oxygen consumption (active/not active) (C2C12) |
| --- | --- | --- | --- | --- |
| COC1=C(C)C(=O)C(CCCCCCCCCCO)=C(C)C1=O | 82.3% | 22.9% | 74.7% | – |
| COC1=C(OC)C(=O)C(CCC[P+](c2ccccc2)(c2ccccc2)c2ccccc2)=C(C)C1=O | – | – | – | Active |
| CC1=C(C)C(=O)C(CCCCCCCCCCO)=C(C)C1=O | 96.3% | 34.8% | 77.3% | – |
| COC1=C(OC)C(=O)C(CCCCCCCCCC[P+](c2ccccc2)(c2ccccc2)c2ccccc2)=C(C)C1=O | – | – | – | inactive |
| COC1=C(OC)C(=O)C(CCCCCCCCCCCCCCC[P+](c2ccccc2)(c2ccccc2)c2ccccc2)=C(C)C1=O | – | – | – | inactive |
| COC1=C(C)C(=O)C(C)=C(CCCCCCCCCCO)C1=O | 77.1% | 8.27% | 21.2% | – |
| COC1=C(OC)C(=O)C(CCCCC[P+](c2ccccc2)(c2ccccc2)c2ccccc2)=C(C)C1=O | – | – | – | inactive |
| COC1=C(OC)C(=O)C(CCCCCCCCCCO)=C(C)C1=O [IDEBENONE] | 86.2% | 24.6% | 35.8% | – |
